Data as given in article PMC10128457 (Pharmaceutical Biology, 2023).
In brackets after ≈: the same amount, converted by molar mass.

Test system: H. pylori
Test: In vitro assay against Helicobacter pylori, broth micro-well dilution method
Format: cell-based
Conditions: for MIC: Helicobacter pylori, read-out: Mean of H. pylori inhibitory % MIC; for anti-H. pylori activity (in words): Table 2
Procedure, shortened: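 Test compound and clarithromycin (positive control) dissolved in DMSO and tested in 96-well plates at 125–0.24 µg against an H. pylori inoculum suspension. Readout: MTT colour at 620 nm on a microplate reader. MIC is the lowest concentration with no change in MTT colour. MIC90 (90% inhibition) is calculated from dose-response curves. Determinations done three times.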

Compound | MIC | anti-H. pylori activity (in words)
O=c1cc(-c2ccc(O)cc2)oc2cc(O)cc(O)c12 [Compound 6, apigenin] | 1.95 µg/mL (≈ 7.22 µM) | 
COc1cc([C@H]2OC[C@H]3[C@@H]2CO[C@@H]3c2cc(OC)c(O)c(OC)c2)cc(OC)c1O [Compound 4, syringaresinol] | 0.98 µg/mL (≈ 2.34 µM) | 
COC(=O)c1ccc(O)cc1 [Compound 9, methylparaben] | 1.95 µg/mL (≈ 12.8 µM) | 
COc1cc(-c2cc(=O)c3c(O)cc(O)cc3o2)ccc1O [Compound 5, chrysoeriol] |  | moderate to low inhibitory activities
CC[C@H]1OC(=O)[C@H](C)[C@@H](O[C@H]2C[C@@](C)(OC)[C@@H](O)[C@H](C)O2)[C@H](C)[C@@H](O[C@@H]2O[C@H](C)C[C@H](N(C)C)[C@H]2O)[C@](C)(OC)C[C@@H](C)C(=O)[C@H](C)[C@@H](O)[C@]1(C)O [Clarithromycin, clarithromycin, reference compound] | 1.95 µg/mL (≈ 2.61 µM) | 
C=C[C@@]1(C)C=C2CC[C@@H]3[C@](C)(CCC[C@@]3(C)C(=O)O)[C@H]2CC1 [Compound 2, pimaric acid] |  | moderate to low inhibitory activities
O=c1cc(-c2ccc(O)c(O)c2)oc2cc(O)cc(O)c12 [Compound 7, luteolin] |  | moderate to low inhibitory activities
COc1ccc(-c2cc(=O)c3c(O)cc(O[C@@H]4O[C@H](CO)[C@@H](O)[C@H](O)[C@H]4O)cc3o2)cc1O [Compound 8, diosmetin-7-O-β-D-glucopyranoside] | 0.98 µg/mL (≈ 2.12 µM) | 
O=C(O)c1ccc(O)cc1 [Compound 10, p-hydroxybenzoic acid] | 0.48 µg/mL (≈ 3.48 µM) | 
